Laboratory results from ChEMBL document CHEMBL3808321, “LAT-1 activity of meta-substituted phenylalanine and tyrosine analogs” (Bioorg Med Chem Lett, 2016).

What was measured:
[1] = biological target: T1, Large neutral amino acids transporter small subunit 1 (Homo sapiens, UniProt Q01650); assay: Substrate activity at human LAT1 expressed in HEK cells assessed as efflux rate of [3H]-gabapentin at 200 uM after 5 to 180 secs by scintillation counting based trans-stimulation assay; assay type: cell-based; conditions: HEK293
Method in brief: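 HEK-hLAT1 cells were preloaded with [3H]-gabapentin, then incubated with test agent at 200 μM. Efflux rate (fmol/min) was compared with efflux in the agent's absence and with L-leucine and L-arginine as positive and negative controls and L-phenylalanine and L-tyrosine as parent amino acids. Mean of at least three experiments.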

[2] = biological target: T1, Large neutral amino acids transporter small subunit 1; assay: Inhibition of human LAT1 expressed in HEK cells assessed as reduction in uptake of [3H]-gabapentin at 200 uM after 3 mins by scintillation counting based cis-inhibition assay; assay type: cell-based; conditions: HEK293
Method in brief: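 HEK cells stably transfected with human LAT-1 cDNA. Test agent at 200 μM competed with [3H]-gabapentin for cellular uptake. Results are % inhibition relative to background signal without inhibitor, with mean of at least three experiments.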

[3] = biological target: T1, Large neutral amino acids transporter small subunit 1; assay: Inhibition of human LAT1 expressed in HEK cells assessed as reduction in uptake of [3H]-gabapentin after 3 mins by scintillation counting based cis-inhibition assay; assay type: cell-based, HEK293

T1 sequence (Q01650 whole entry): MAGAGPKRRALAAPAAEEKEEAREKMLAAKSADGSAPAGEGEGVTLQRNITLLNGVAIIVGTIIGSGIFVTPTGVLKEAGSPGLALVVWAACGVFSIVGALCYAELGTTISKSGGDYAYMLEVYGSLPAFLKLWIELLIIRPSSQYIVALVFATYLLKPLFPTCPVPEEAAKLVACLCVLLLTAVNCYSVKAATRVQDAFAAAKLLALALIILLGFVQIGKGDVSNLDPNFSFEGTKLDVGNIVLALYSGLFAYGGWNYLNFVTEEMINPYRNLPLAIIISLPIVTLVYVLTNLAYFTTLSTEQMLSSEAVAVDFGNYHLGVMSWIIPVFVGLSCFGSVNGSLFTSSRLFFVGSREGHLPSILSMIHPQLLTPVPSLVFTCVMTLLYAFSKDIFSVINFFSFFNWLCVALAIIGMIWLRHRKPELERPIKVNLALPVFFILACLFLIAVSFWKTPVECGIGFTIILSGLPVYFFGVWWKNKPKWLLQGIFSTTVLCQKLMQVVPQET

N[C@@H](Cc1cccc(-c2ccccc2)c1)C(=O)O
Activity [1]: 0.8 fmol/min | inhibition [2]: 98% | IC50 [3]: 6.6 µM

CC(C)c1cc(C[C@H](N)C(=O)O)ccc1O
Activity [1]: 2.8 fmol/min | inhibition [2]: 80%

N[C@@H](Cc1cccc(I)c1)C(=O)O
Activity [1]: 1.9 fmol/min | inhibition [2]: 91%

N[C@@H](Cc1cccc(Br)c1)C(=O)O
Activity [1]: 3 fmol/min | inhibition [2]: 86%

CC(C)(C)c1cc(C[C@H](N)C(=O)O)ccc1O
Activity [1]: 1.5 fmol/min | inhibition [2]: 81%

N[C@@H](Cc1cccc(F)c1)C(=O)O
Activity [1]: 2.3 fmol/min | inhibition [2]: 79%

CC(C)C[C@H](N)C(=O)O
Activity [1]: 3.5 fmol/min | inhibition [2]: 78%

N[C@@H](Cc1cccc(Cc2ccccc2)c1)C(=O)O
Activity [1]: 0.8 fmol/min | inhibition [2]: 98% | IC50 [3]: 7.3 µM

N[C@@H](Cc1cccc(Cl)c1)C(=O)O
Activity [1]: 2.6 fmol/min | inhibition [2]: 84%

N=C(N)NCCC[C@H](N)C(=O)O
Activity [1]: 0.8 fmol/min | inhibition [2]: 49%

N[C@@H](Cc1ccc(O)c(Br)c1)C(=O)O
Activity [1]: 1.8 fmol/min | inhibition [2]: 86%

N[C@@H](Cc1ccc(O)c(F)c1)C(=O)O
Activity [1]: 3 fmol/min | inhibition [2]: 63%

N[C@@H](Cc1ccc(O)cc1)C(=O)O
Activity [1]: 2.1 fmol/min | inhibition [2]: 68%

CCc1cccc(C[C@H](N)C(=O)O)c1
Activity [1]: 3.1 fmol/min | inhibition [2]: 77%

N[C@@H](Cc1ccc(O)c(Cc2ccccc2)c1)C(=O)O
Activity [1]: 1.3 fmol/min | inhibition [2]: 96% | IC50 [3]: 9.1 µM

N[C@@H](Cc1ccc(O)c(-c2ccccc2)c1)C(=O)O
Activity [1]: 1.2 fmol/min | inhibition [2]: 83%

CCc1cc(C[C@H](N)C(=O)O)ccc1O
Activity [1]: 2.4 fmol/min | inhibition [2]: 68%

Cc1cc(C[C@H](N)C(=O)O)ccc1O
Activity [1]: 3.3 fmol/min | inhibition [2]: 56%

COc1ccc(C[C@H](N)C(=O)O)cc1C
Activity [1]: 2.9 fmol/min | inhibition [2]: 75%

N[C@@H](Cc1ccc(O)c(Cl)c1)C(=O)O
Activity [1]: 2.7 fmol/min | inhibition [2]: 63%

CC(C)(C)c1cccc(C[C@H](N)C(=O)O)c1
Activity [1]: 1.5 fmol/min | inhibition [2]: 87%

CC(C)c1cccc(C[C@H](N)C(=O)O)c1
Activity [1]: 1.7 fmol/min | inhibition [2]: 91%

N[C@@H](Cc1ccc(O)c(I)c1)C(=O)O
Activity [1]: 2.4 fmol/min | inhibition [2]: 77%

Cc1ccc(C[C@H](N)C(=O)O)cc1
Activity [1]: 2.7 fmol/min | inhibition [2]: 86%

N[C@@H](Cc1ccccc1)C(=O)O
Activity [1]: 3.6 fmol/min | inhibition [2]: 85%
